In brackets after ≈: the same amount, converted by molar mass. Activity calls are given as the source filed them. The rule behind the calls is not given here.
test system: Radical scavenging activity; test: Antioxidant activity assessed as DPPH free radical scavenging activity after 30 mins by spectrophotometric analysis; assay type: functional
In short: (§1)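 Compounds in methanol at […] were mixed with 0.004% (w/v) methanolic DPPH. After 30 min at room temperature, absorbance was read at 517 nm against a blank. Percent inhibition was calculated from control (all reagents minus compound) and sample absorbances. Run in triplicate.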

SMILES | IC50
O=S(=O)(CC1=NCCO1)c1n[nH]cc1-c1ccc(Cl)cc1 | Not Active
O=S(=O)(CC1=NCCO1)C1=NNCC1c1ccc(Cl)cc1 (stereo not given) | Not Active
COc1ccc(-c2noc(-c3ccc(C)cc3)c2S(=O)(=O)CC2=NCCO2)cc1 | 62.76 µg/mL (≈ 152 µM)
O=S(=O)(CC1=NCCS1)c1n[nH]cc1-c1ccccc1 | Not Active
O=S(=O)(CC1=NCCS1)C1=NNCC1c1ccc(Cl)cc1 (stereo not given) | Not Active

Next, values leading:

IC50 | SMILES
Not Active | O=S(=O)(CC1=NCCS1)C1C(c2ccc(Cl)cc2)=NOC1c1ccc(Cl)cc1 (stereo not given)
Not Active | O=S(=O)(CC1=NCCO1)c1c(-c2ccc(Cl)cc2)noc1-c1ccc(Cl)cc1
82.48 µg/mL (≈ 186 µM) | O=S(=O)(CC1=NCCO1)c1c(-c2ccccc2)nn(-c2ccccc2)c1-c1ccccc1
Not Active | O=S(=O)(CC1=NCCS1)C1C(c2ccc(Cl)cc2)=NN(c2ccccc2)C1c1ccc(Cl)cc1 (stereo not given)
Not Active | O=S(=O)(CC1=NCCO1)C1C(c2ccc(Cl)cc2)=NN(c2ccccc2)C1c1ccc(Cl)cc1 (stereo not given)

test system: Radical scavenging activity; test: Antioxidant activity assessed as DPPH free radical scavenging activity at 100 ug/ml after 30 mins by spectrophotometric analysis relative to control; assay type: functional; in short: as §1

SMILES | inhibition
O=S(=O)(CC1=NCCO1)c1n[nH]cc1-c1ccc(Cl)cc1 | inactive
O=S(=O)(CC1=NCCO1)C1=NNCC1c1ccc(Cl)cc1 (stereo not given) | inactive
O=S(=O)(CC1=NCCS1)C1C(c2ccc(Cl)cc2)=NOC1c1ccc(Cl)cc1 (stereo not given) | inactive
COc1ccc(-c2noc(-c3ccc(C)cc3)c2S(=O)(=O)CC2=NCCO2)cc1 | 79.7%
O=S(=O)(CC1=NCCO1)c1c(-c2ccc(Cl)cc2)noc1-c1ccc(Cl)cc1 | inactive
O=S(=O)(CC1=NCCS1)c1n[nH]cc1-c1ccccc1 | inactive
O=S(=O)(CC1=NCCO1)c1c(-c2ccccc2)nn(-c2ccccc2)c1-c1ccccc1 | 60.6%
O=S(=O)(CC1=NCCS1)C1C(c2ccc(Cl)cc2)=NN(c2ccccc2)C1c1ccc(Cl)cc1 (stereo not given) | inactive
O=S(=O)(CC1=NCCS1)C1=NNCC1c1ccc(Cl)cc1 (stereo not given) | inactive
O=S(=O)(CC1=NCCO1)C1C(c2ccc(Cl)cc2)=NN(c2ccccc2)C1c1ccc(Cl)cc1 (stereo not given) | inactive

test system: not listed separately; test: Antioxidant activity assessed as hydrogen peroxide scavenging activity at 100 ug/ml relative to control; assay type: functional

SMILES | Activity
O=S(=O)(CC1=NCCO1)c1n[nH]cc1-c1ccc(Cl)cc1 | inactive
O=S(=O)(CC1=NCCO1)C1=NNCC1c1ccc(Cl)cc1 (stereo not given) | inactive
O=S(=O)(CC1=NCCS1)C1C(c2ccc(Cl)cc2)=NOC1c1ccc(Cl)cc1 (stereo not given) | inactive
COc1ccc(-c2noc(-c3ccc(C)cc3)c2S(=O)(=O)CC2=NCCO2)cc1 | 77.1%
O=S(=O)(CC1=NCCO1)c1c(-c2ccc(Cl)cc2)noc1-c1ccc(Cl)cc1 | inactive
O=S(=O)(CC1=NCCS1)c1n[nH]cc1-c1ccccc1 | inactive
O=S(=O)(CC1=NCCO1)c1c(-c2ccccc2)nn(-c2ccccc2)c1-c1ccccc1 | 59.1%
O=S(=O)(CC1=NCCS1)C1C(c2ccc(Cl)cc2)=NN(c2ccccc2)C1c1ccc(Cl)cc1 (stereo not given) | inactive
O=S(=O)(CC1=NCCS1)C1=NNCC1c1ccc(Cl)cc1 (stereo not given) | inactive
O=S(=O)(CC1=NCCO1)C1C(c2ccc(Cl)cc2)=NN(c2ccccc2)C1c1ccc(Cl)cc1 (stereo not given) | inactive

test system: not listed separately; test: Antioxidant activity assessed as nitric oxide scavenging activity at 50 ug/ml after 150 mins by Griess method relative to control; assay type: functional
In short: (§2)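 NO was generated from sodium nitroprusside (10 mM) in phosphate buffer saline (0.2 M, pH 7.4). Compounds were added at […] and incubated 150 min at 25 °C. Percent scavenging was calculated from control (all reagents minus compound) and sample absorbances. Run in triplicate.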

SMILES | Activity
O=S(=O)(CC1=NCCO1)c1n[nH]cc1-c1ccc(Cl)cc1 | inactive
O=S(=O)(CC1=NCCO1)C1=NNCC1c1ccc(Cl)cc1 (stereo not given) | inactive
O=S(=O)(CC1=NCCS1)C1C(c2ccc(Cl)cc2)=NOC1c1ccc(Cl)cc1 (stereo not given) | inactive
COc1ccc(-c2noc(-c3ccc(C)cc3)c2S(=O)(=O)CC2=NCCO2)cc1 | 68.8%
O=S(=O)(CC1=NCCO1)c1c(-c2ccc(Cl)cc2)noc1-c1ccc(Cl)cc1 | inactive
O=S(=O)(CC1=NCCS1)c1n[nH]cc1-c1ccccc1 | inactive
O=S(=O)(CC1=NCCO1)c1c(-c2ccccc2)nn(-c2ccccc2)c1-c1ccccc1 | 54.5%
O=S(=O)(CC1=NCCS1)C1C(c2ccc(Cl)cc2)=NN(c2ccccc2)C1c1ccc(Cl)cc1 (stereo not given) | inactive
O=S(=O)(CC1=NCCS1)C1=NNCC1c1ccc(Cl)cc1 (stereo not given) | inactive
O=S(=O)(CC1=NCCO1)C1C(c2ccc(Cl)cc2)=NN(c2ccccc2)C1c1ccc(Cl)cc1 (stereo not given) | inactive

test system: not listed separately; test: Antioxidant activity assessed as nitric oxide scavenging activity at 75 ug/ml after 150 mins by Griess method relative to control; assay type: functional; in short: as §2

SMILES | Activity
O=S(=O)(CC1=NCCO1)c1n[nH]cc1-c1ccc(Cl)cc1 | inactive
O=S(=O)(CC1=NCCO1)C1=NNCC1c1ccc(Cl)cc1 (stereo not given) | inactive
O=S(=O)(CC1=NCCS1)C1C(c2ccc(Cl)cc2)=NOC1c1ccc(Cl)cc1 (stereo not given) | inactive
COc1ccc(-c2noc(-c3ccc(C)cc3)c2S(=O)(=O)CC2=NCCO2)cc1 | 73%
O=S(=O)(CC1=NCCO1)c1c(-c2ccc(Cl)cc2)noc1-c1ccc(Cl)cc1 | inactive
O=S(=O)(CC1=NCCS1)c1n[nH]cc1-c1ccccc1 | inactive
O=S(=O)(CC1=NCCO1)c1c(-c2ccccc2)nn(-c2ccccc2)c1-c1ccccc1 | 59%
O=S(=O)(CC1=NCCS1)C1C(c2ccc(Cl)cc2)=NN(c2ccccc2)C1c1ccc(Cl)cc1 (stereo not given) | inactive
O=S(=O)(CC1=NCCS1)C1=NNCC1c1ccc(Cl)cc1 (stereo not given) | inactive
O=S(=O)(CC1=NCCO1)C1C(c2ccc(Cl)cc2)=NN(c2ccccc2)C1c1ccc(Cl)cc1 (stereo not given) | inactive

test system: Radical scavenging activity; test: Antioxidant activity assessed as DPPH free radical scavenging activity at 75 ug/ml after 30 mins by spectrophotometric analysis relative to control; assay type: functional; in short: as §1

SMILES | inhibition
O=S(=O)(CC1=NCCO1)c1n[nH]cc1-c1ccc(Cl)cc1 | inactive
O=S(=O)(CC1=NCCO1)C1=NNCC1c1ccc(Cl)cc1 (stereo not given) | inactive
O=S(=O)(CC1=NCCS1)C1C(c2ccc(Cl)cc2)=NOC1c1ccc(Cl)cc1 (stereo not given) | inactive
COc1ccc(-c2noc(-c3ccc(C)cc3)c2S(=O)(=O)CC2=NCCO2)cc1 | 75.8%
O=S(=O)(CC1=NCCO1)c1c(-c2ccc(Cl)cc2)noc1-c1ccc(Cl)cc1 | inactive
O=S(=O)(CC1=NCCS1)c1n[nH]cc1-c1ccccc1 | inactive
O=S(=O)(CC1=NCCO1)c1c(-c2ccccc2)nn(-c2ccccc2)c1-c1ccccc1 | 56.6%
O=S(=O)(CC1=NCCS1)C1C(c2ccc(Cl)cc2)=NN(c2ccccc2)C1c1ccc(Cl)cc1 (stereo not given) | inactive
O=S(=O)(CC1=NCCS1)C1=NNCC1c1ccc(Cl)cc1 (stereo not given) | inactive
O=S(=O)(CC1=NCCO1)C1C(c2ccc(Cl)cc2)=NN(c2ccccc2)C1c1ccc(Cl)cc1 (stereo not given) | inactive

test system: Radical scavenging activity; test: Antioxidant activity assessed as DPPH free radical scavenging activity at 50 ug/ml after 30 mins by spectrophotometric analysis relative to control; assay type: functional; in short: as §1

SMILES | inhibition
O=S(=O)(CC1=NCCO1)c1n[nH]cc1-c1ccc(Cl)cc1 | inactive
O=S(=O)(CC1=NCCO1)C1=NNCC1c1ccc(Cl)cc1 (stereo not given) | inactive
O=S(=O)(CC1=NCCS1)C1C(c2ccc(Cl)cc2)=NOC1c1ccc(Cl)cc1 (stereo not given) | inactive
COc1ccc(-c2noc(-c3ccc(C)cc3)c2S(=O)(=O)CC2=NCCO2)cc1 | 72.9%
O=S(=O)(CC1=NCCO1)c1c(-c2ccc(Cl)cc2)noc1-c1ccc(Cl)cc1 | inactive
O=S(=O)(CC1=NCCS1)c1n[nH]cc1-c1ccccc1 | inactive
O=S(=O)(CC1=NCCO1)c1c(-c2ccccc2)nn(-c2ccccc2)c1-c1ccccc1 | 51.9%
O=S(=O)(CC1=NCCS1)C1C(c2ccc(Cl)cc2)=NN(c2ccccc2)C1c1ccc(Cl)cc1 (stereo not given) | inactive
O=S(=O)(CC1=NCCS1)C1=NNCC1c1ccc(Cl)cc1 (stereo not given) | inactive
O=S(=O)(CC1=NCCO1)C1C(c2ccc(Cl)cc2)=NN(c2ccccc2)C1c1ccc(Cl)cc1 (stereo not given) | inactive

test system: not listed separately; test: Antioxidant activity assessed as nitric oxide scavenging activity at 100 ug/ml after 150 mins by Griess method relative to control; assay type: functional; in short: as §2

SMILES | Activity
O=S(=O)(CC1=NCCO1)c1n[nH]cc1-c1ccc(Cl)cc1 | inactive
O=S(=O)(CC1=NCCO1)C1=NNCC1c1ccc(Cl)cc1 (stereo not given) | inactive
O=S(=O)(CC1=NCCS1)C1C(c2ccc(Cl)cc2)=NOC1c1ccc(Cl)cc1 (stereo not given) | inactive
COc1ccc(-c2noc(-c3ccc(C)cc3)c2S(=O)(=O)CC2=NCCO2)cc1 | 76.2%
O=S(=O)(CC1=NCCO1)c1c(-c2ccc(Cl)cc2)noc1-c1ccc(Cl)cc1 | inactive
O=S(=O)(CC1=NCCS1)c1n[nH]cc1-c1ccccc1 | inactive
O=S(=O)(CC1=NCCO1)c1c(-c2ccccc2)nn(-c2ccccc2)c1-c1ccccc1 | 63.5%
O=S(=O)(CC1=NCCS1)C1C(c2ccc(Cl)cc2)=NN(c2ccccc2)C1c1ccc(Cl)cc1 (stereo not given) | inactive
O=S(=O)(CC1=NCCS1)C1=NNCC1c1ccc(Cl)cc1 (stereo not given) | inactive
O=S(=O)(CC1=NCCO1)C1C(c2ccc(Cl)cc2)=NN(c2ccccc2)C1c1ccc(Cl)cc1 (stereo not given) | inactive

test system: not listed separately; test: Antioxidant activity assessed as hydrogen peroxide scavenging activity at 50 ug/ml relative to control; assay type: functional

SMILES | Activity
O=S(=O)(CC1=NCCO1)c1n[nH]cc1-c1ccc(Cl)cc1 | inactive
O=S(=O)(CC1=NCCO1)C1=NNCC1c1ccc(Cl)cc1 (stereo not given) | inactive
O=S(=O)(CC1=NCCS1)C1C(c2ccc(Cl)cc2)=NOC1c1ccc(Cl)cc1 (stereo not given) | inactive
COc1ccc(-c2noc(-c3ccc(C)cc3)c2S(=O)(=O)CC2=NCCO2)cc1 | 70%
O=S(=O)(CC1=NCCO1)c1c(-c2ccc(Cl)cc2)noc1-c1ccc(Cl)cc1 | inactive
O=S(=O)(CC1=NCCS1)c1n[nH]cc1-c1ccccc1 | inactive
O=S(=O)(CC1=NCCO1)c1c(-c2ccccc2)nn(-c2ccccc2)c1-c1ccccc1 | 55.6%
O=S(=O)(CC1=NCCS1)C1C(c2ccc(Cl)cc2)=NN(c2ccccc2)C1c1ccc(Cl)cc1 (stereo not given) | inactive
O=S(=O)(CC1=NCCS1)C1=NNCC1c1ccc(Cl)cc1 (stereo not given) | inactive
O=S(=O)(CC1=NCCO1)C1C(c2ccc(Cl)cc2)=NN(c2ccccc2)C1c1ccc(Cl)cc1 (stereo not given) | inactive

test system: not listed separately; test: Antioxidant activity assessed as hydrogen peroxide scavenging activity at 75 ug/ml relative to control; assay type: functional

SMILES | Activity
O=S(=O)(CC1=NCCO1)c1n[nH]cc1-c1ccc(Cl)cc1 | inactive
O=S(=O)(CC1=NCCO1)C1=NNCC1c1ccc(Cl)cc1 (stereo not given) | inactive
O=S(=O)(CC1=NCCS1)C1C(c2ccc(Cl)cc2)=NOC1c1ccc(Cl)cc1 (stereo not given) | inactive
COc1ccc(-c2noc(-c3ccc(C)cc3)c2S(=O)(=O)CC2=NCCO2)cc1 | 72%
O=S(=O)(CC1=NCCO1)c1c(-c2ccc(Cl)cc2)noc1-c1ccc(Cl)cc1 | inactive
O=S(=O)(CC1=NCCS1)c1n[nH]cc1-c1ccccc1 | inactive
O=S(=O)(CC1=NCCO1)c1c(-c2ccccc2)nn(-c2ccccc2)c1-c1ccccc1 | 57.2%
O=S(=O)(CC1=NCCS1)C1C(c2ccc(Cl)cc2)=NN(c2ccccc2)C1c1ccc(Cl)cc1 (stereo not given) | inactive
O=S(=O)(CC1=NCCS1)C1=NNCC1c1ccc(Cl)cc1 (stereo not given) | inactive
O=S(=O)(CC1=NCCO1)C1C(c2ccc(Cl)cc2)=NN(c2ccccc2)C1c1ccc(Cl)cc1 (stereo not given) | inactive
